Dyrk1A ADPGlo = rat Dyrk1A kinase inhibitors, primary screen, biochemical, single point, plate reader. Dual specificity tyrosine-phosphorylation-regulated kinase 1A (Rattus norvegicus), Q63470. ADP-Glo luminescence, NFATc1 peptide. inhibition, % at 12.5 µM. hit rate 0.43% among 310,000. AID 504441, 2011; in the data active = inhibition above about 50%;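 note: plate controls were vehicle with enzyme for no effect and no enzyme for full effect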
STK33 inh = inhibitors of purified STK33 kinase, primary screen, biochemical, ADP-Glo luminescence, homogeneous, cell-free; Serine/threonine-protein kinase 33 (Homo sapiens), Q9BYT3; MBP phosphorylation; inhibition, % at 10 µM; hit rate 0.073% among 320,000; AID 2661, 2010;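 active = inhibition at or above 25%, using the most active replicate where run in duplicate; inactive = inhibition below 25%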
GSK3beta inhib = human GSK3beta kinase inhibitors, primary screen, biochemical, cell-free homogeneous, HTS; Glycogen synthase kinase-3 beta (Homo sapiens), P49841; GST-GSK3beta kinase, ADP-Glo luminescence, 60 min; hits give low values; activity score (negative = inhibition), % at 10 µM; hit rate 0.038% among 300,000; AID 2097, 2009;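 active = more than half of replicate wells score below -50%, meaning over 50% inhibition versus plate controls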;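 note: 0% = median DMSO wells and -100% = median GW8510 positive control wells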
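test system = GST-tagged human GSK3beta kinase, cell-free | reagent = 25 µM ATP with peptide substrate | dosing = one dose of 10 µM per compound | schedule = 60 min reaction, RT | detection = luminescent ADP-Glo measurement of ADP formed | control set = DMSO neutral wells and GW8510 at 20 µM as positive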
CDK5 inh = inhibitors of human CDK5/p35 kinase, primary screen, biochemical, single concentration | Cyclin-dependent kinase 5 (Homo sapiens) + Cyclin-dependent kinase 5 activator 1 (Homo … | Recombinant CDK5/p35, ADP-Glo luminescence, 60 min | inhibition, % at 10 µM | hit rate 0.01% among 330,000 | AID 488839, 2010;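 active = highest replicate inhibition of at least 50% and at least 75% of replicates reaching 50%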;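 note: plate controls were DMSO neutral control for no effect and GW8510 at 10 µM for full effect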
GSK3A inh = blockers of GSK3A enzyme activity – biochemical, luminescence, cell-free homogeneous, HTS, primary screen; Glycogen synthase kinase-3 alpha (Homo sapiens), P49840; GSK-3 alpha kinase, ADP-Glo luminescence, 60 min; inhibition, % at 10 µM; hit rate 0.1% among 320,000; AID 2650, 2010;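 active = more than half of replicates show inhibition above 20%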;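 note: GST-tagged GSK-3 alpha with peptide substrate and 25 µM ATP; 0% = DMSO neutral wells and 100% = GW8510 positive control wells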
Target sequence (P49840 whole entry, looked up): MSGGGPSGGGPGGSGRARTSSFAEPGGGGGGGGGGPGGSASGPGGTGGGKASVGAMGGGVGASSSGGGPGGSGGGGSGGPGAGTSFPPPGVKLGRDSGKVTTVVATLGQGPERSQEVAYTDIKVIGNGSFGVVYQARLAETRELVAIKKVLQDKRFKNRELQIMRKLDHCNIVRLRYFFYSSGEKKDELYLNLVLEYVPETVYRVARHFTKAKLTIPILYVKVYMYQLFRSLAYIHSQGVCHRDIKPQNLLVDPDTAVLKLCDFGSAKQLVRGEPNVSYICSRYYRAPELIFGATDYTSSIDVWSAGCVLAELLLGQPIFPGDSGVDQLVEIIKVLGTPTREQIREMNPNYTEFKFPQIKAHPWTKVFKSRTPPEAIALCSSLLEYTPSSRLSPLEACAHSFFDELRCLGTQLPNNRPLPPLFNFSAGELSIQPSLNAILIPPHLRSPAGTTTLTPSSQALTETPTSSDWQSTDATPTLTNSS
Dyrk1A artifact = ADP-Glo luciferase interference without Dyrk1A, dose response, artefact control for Dyrk1A inhibitor project, biochemical, luminescence, cherry-pick, set 02; shares compounds with Dyrk1A ADPGlo; ADP-Glo luciferase artifact assay, no Dyrk1A; AC50, µM (doses to about 12 µM), inactives show top-dose activity change, negative = inhibition; 1,300 tested, under 10 active; AID 588348, 2011;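 active = fitted half-maximal dose AC50 no more than ten times the top valid tested dose, with luminescence dropping as dose rises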
An asterisk follows results filed as active; . = not tested or not shown; ! = a repeat was not active. The entries come from a sample that favours hits as a whole.

SMILES	Dyrk1A ADPGlo	STK33 inh	GSK3beta inhib	CDK5 inh	GSK3A inh	Dyrk1A artifact
N#C/C(=C\c1cccnc1)c1ccccn1	-4.6	-1.4	0.1	-0.3	-0.2	.
O=C(COc1ccccc1)Nc1cccc(-c2nn[nH]n2)c1	70.4*	4.0	-1.3	3.6	20.4	7.2%
c1cncc(-c2nc(NCCCn3ccnc3)c3ccccc3n2)c1	74.9*	11.7	-55.3*	-1.1	70.7*	9.2%
COc1cc(/C=C2\SC(=S)N(NC(=O)c3ccc(O)c(OC)c3)C2=O)ccc1O	42.1	2.9	0.1	1.5	1.9	.
O=C1/C(=C/c2ccc3c(c2)OCO3)Oc2cc(OCC(=O)N3CCC[C@H]3C(=O)O)ccc21	70.7*	4.9	0.6	0.4	58.9*	16.1%
Cc1nnc(NC(=O)CSc2ccc3nnc(-c4cccnc4)n3n2)s1	.	0.0	0.5	.	-9.6	.
CC1CCCN(C(=O)C2CCN(c3ncnc4c3nc3n4CCCCC3)CC2)C1 (centres undefined)	.	-1.0	3.0	.	-0.9	.
COC(=O)c1ccc(CSc2nnc(-c3ccncc3)o2)o1	-9.5	-0.7	-41.5	-0.4	66.0*	.
C#CCN(C(=O)c1ccc(OC)c(OC2CCN(C(C)C)CC2)c1)C1CCCCC1	-11.4	-0.1	1.3	-2.4	0.1	.
Cc1nc(N)sc1-c1csc(Nc2cccc(C(=O)O)c2)n1	25.1	4.0	-2.1	-6.2	11.9	.
Cc1cc(-c2ccc(C(=O)O)s2)cnc1N	65.3*	-0.7	-4.2	-0.3	0.1	9.4%
NC(N)=NC(=O)c1nc(Cl)c(N)nc1N	64.3*!	1.7	-0.1	3.9	0.4	9.0%
C=CCNc1nc(N)c([N+](=O)[O-])c(Nc2cccc(Cl)c2)n1	9.0	-0.6	-3.0	0.5	0.6	.
O=C(c1ccc2c3n(nc2c1)-c1ccc(Cl)cc1CO3)N1CCOCC1	6.2	1.6	-0.7	2.5	1.0	.
CC1Cc2ccccc2N1c1ncnc2nc[nH]c12 (centres undefined)	71.5*	14.0	1.1	9.0	46.9	7.7%
CCc1ccc(NC(=O)CN2CCCN(S(=O)(=O)c3ccc(F)cc3)CC2)cc1	4.1	-2.3	-2.8	-1.1	1.5	.
CC(Nc1ccc2c(c1)OCCO2)C(=O)N1c2ccccc2CC1C (centres undefined)	3.3	-0.9	3.7	1.9	-1.2	.
S=c1[nH]c2ccccc2n2c(=S)[nH]nc12	56.5*	3.1	0.3	3.6	7.4	7.1%
Cc1c(C(=O)O)cccc1-n1c(C)cc(/C=N/Nc2ccc([N+](=O)[O-])cn2)c1C	58.8*	9.5	-8.8	6.5	34.8	9.1%
C#CCOCCOCCOCCNc1nc(N2CCN(C(=O)CCCCCCCCCCNC(=O)[C@H]([C@@H](C)CC)n3cc(CCCCCN)nn3)CC2)nc(N2CCN(C(=O)CCCCCCCCCCNC(=O)[C@H](CO)n3cc(CCCCCN)nn3)CC2)n1	54.9*	9.0	.	5.7	27.8	.
CCCc1cc(=O)[nH]c(SCC(=O)Nc2ccc(Br)cc2Br)n1	-3.2	-0.7	0.4	0.4	-1.1	.
CCCCCCCCCC[N+](C)(C)CC/C=C1/c2ccccc2Sc2ccc(Cl)cc21	-4.2	32.4*	-5.9	-0.3	5.1	.
O=C1NC(CCc2ccccc2)C(=O)N1CCOc1cccc(Br)c1 (centres undefined)	2.7	-0.3	0.2	-1.4	-1.9	.
COC(=O)c1c(-c2ccc(S(C)(=O)=O)cc2)sc2ccc(OC)cc12	51.4*	0.0	.	1.1	-1.9	9.8%
O=C(COc1ccccc1)Nc1cccc(-c2cn3cccnc3n2)c1	53.9*	2.8	1.4	1.1	2.1	8.4%
SMILES	Dyrk1A ADPGlo	STK33 inh	GSK3beta inhib	CDK5 inh	GSK3A inh	Dyrk1A artifact
CCCCN(CC)CCCNC(=O)c1cc2cc3ccc(OC)cc3nc2o1	50.2*	2.0	-3.0	-1.6	-12.6	9.0%
C=CS(=O)(=O)c1c2cc(OC)ccc2nc2ccc(OC)cc12	60.5*	.	.	1.6	.	6.1%
COc1ccc(/C=N/NC(=O)c2cc3cc(OC)c(OC)cc3[nH]2)cc1	2.5	1.7	-1.1	0.1	2.9	.
c1ccc2c(c1)CCN(c1ncnc3nc[nH]c13)C2	-2.7	2.3	1.9	-0.6	20.7	.
Cc1cc(NCCCN2CCOCC2)n2ncc(-c3ccc(Cl)cc3)c2n1	-1.3	2.1	3.5	0.4	0.2	.
O=[N+]([O-])c1cc(/C=N/O)ccc1Oc1ccccc1Cl	60.8*	4.1	-52.4*	13.4	65.4*	8.6%
Cc1cc(O)c(C=O)c2c1C(=O)Oc1c(CO)c(O)c3c(c1O2)C(O)OC3=O (centres undefined)	51.4*	56.6*	.	7.2	6.1	.
O=C(Nc1nc2c(s1)CCCC2)c1ccc(N2C(=O)CCC2=O)cc1	66.9*	1.9	2.2	-1.2	0.1	8.0%
Cc1c(C(=O)OCC(=O)N(C)CC(=O)Nc2ccc(F)cc2)oc2ccccc12	4.6	0.1	.	-0.1	1.6	.
CSc1nc(NCc2ccco2)c2c3c(sc2n1)CN(C)CC3	.	3.6	-16.6	.	29.9	.
CC(=O)Nc1cccc(-c2cnc(N)c(C(=O)c3cccnc3)n2)c1	88.2*	12.8	.	9.1	88.5*	12.9%
O=c1c2ccccc2nnn1CSc1nnc(-c2ccc3c(c2)OCO3)o1	55.8*	-0.7	-24.3	0.4	44.3	8.1%
N#CC1=C(N)Oc2ccc3ccc(O)cc3c2C1c1ccsc1 (centres undefined)	76.7*	.	-1.4	7.1	.	6.7%
O=C(Nc1ccc(Cl)cc1)Nc1ccc2c(c1)N1CCN=C1S2	67.8*	1.3	-1.0	1.0	-0.9	10.4%
COc1cccc(/C=C2\Oc3cc(OCC(=O)N4Cc5ccccc5C[C@H]4C(=O)O)ccc3C2=O)c1	15.5	15.5	1.3	1.2	5.0	.
Cc1ccc(S(=O)(=O)/N=C2\C=C(Nc3cccc(C(=O)O)c3)C(=O)c3ccccc32)c(C)c1	75.8*	7.1	0.6	6.6	14.6	6.4%
